# ChEMBL document CHEMBL4689842, “EUbOPEN Chemogenomics Library wave 1” (2021)
# Test system: U2OS
# Test: Multiplex assay against U2OS
# Format: toxicity, cell-based
# Conditions: human
# Summary of the method: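 Live cells were stained at seeding with Hoechst33342, BioTracker Green Microtubule Cytoskeleton Dye, MitoTracker Red and Annexin V Alexa Fluor 680, then imaged on a CQ1 microscope at 37°C and 5% CO2 after compound addition. CellPathfinder machine-learning gating split cells into Hoechst high-intensity objects or normal cells. Normal cells were split into healthy, pyknosed or fragmented nuclei, and pyknosed cells into mitotic or apoptotic. Tubulin, mitochondrial-mass and membrane-permeability phenotypes are per cents of healthy-nucleus cells.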
# [1] = 12 h, 1 µM, compound concentration 1 uM, replicate 1
# [2] = 12 h, 1 µM, compound concentration 1 uM, replicate 2
# [3] = 12 h, 10 µM, compound concentration 10 uM, replicate 1
# [4] = 12 h, 10 µM, compound concentration 10 uM, replicate 2
# [5] = 24 h, 1 µM, compound concentration 1 uM, replicate 1
# [6] = 24 h, 1 µM, compound concentration 1 uM, replicate 2
# [7] = 24 h, 10 µM, compound concentration 10 uM, replicate 1
# [8] = 24 h, 10 µM, compound concentration 10 uM, replicate 2
# [9] = 48 h, 1 µM, compound concentration 1 uM, replicate 1
# [10] = 48 h, 1 µM, compound concentration 1 uM, replicate 2
# [11] = 48 h, 10 µM, compound concentration 10 uM, replicate 1
# [12] = 48 h, 10 µM, compound concentration 10 uM, replicate 2
smiles,measurement,setting,value
Cc1cccc(CN2CCN(C(c3ccccc3)c3ccc(Cl)cc3)CC2)c1.Cl.Cl (configuration not stated),Population Apoptotic (%),[1],27%
same,Population Fragmented Nuclei (%),[1],4%
same,Population Healthy Nuclei (%),[1],87%
same,Population Hoechst High Intensity Objects (%),[1],6%
same,Population Membrane Permeable-Phenotype (%),[1],3%
same,Population Mitochondria Different-Phenotype (%),[1],6%
same,Population Mitotic Cells (%),[1],72%
same,Population Normal (%),[1],93%
same,Population Pyknosed Nuclei (%),[1],7%
same,Population Tubulin-Different-Phenotype (%),[1],3%
same,Total Cell Count,[1],182
same,Population Apoptotic (%),[2],0%
same,Population Fragmented Nuclei (%),[2],16%
same,Population Healthy Nuclei (%),[2],79%
same,Population Hoechst High Intensity Objects (%),[2],8%
same,Population Membrane Permeable-Phenotype (%),[2],4%
same,Population Mitochondria Different-Phenotype (%),[2],26%
same,Population Mitotic Cells (%),[2],100%
same,Population Normal (%),[2],91%
same,Population Pyknosed Nuclei (%),[2],3%
same,Population Tubulin-Different-Phenotype (%),[2],23%
same,Total Cell Count,[2],48
same,Population Apoptotic (%),[3],54%
same,Population Fragmented Nuclei (%),[3],6%
same,Population Healthy Nuclei (%),[3],76%
same,Population Hoechst High Intensity Objects (%),[3],5%
same,Population Membrane Permeable-Phenotype (%),[3],4%
same,Population Mitochondria Different-Phenotype (%),[3],73%
same,Population Mitotic Cells (%),[3],45%
same,Population Normal (%),[3],94%
same,Population Pyknosed Nuclei (%),[3],16%
same,Population Tubulin-Different-Phenotype (%),[3],78%
same,Total Cell Count,[3],149
same,Population Apoptotic (%),[4],50%
same,Population Fragmented Nuclei (%),[4],14%
same,Population Healthy Nuclei (%),[4],72%
same,Population Hoechst High Intensity Objects (%),[4],6%
same,Population Membrane Permeable-Phenotype (%),[4],6%
same,Population Mitochondria Different-Phenotype (%),[4],61%
same,Population Mitotic Cells (%),[4],50%
same,Population Normal (%),[4],93%
same,Population Pyknosed Nuclei (%),[4],13%
same,Population Tubulin-Different-Phenotype (%),[4],47%
same,Total Cell Count,[4],58
same,Population Apoptotic (%),[5],45%
same,Population Fragmented Nuclei (%),[5],7%
same,Population Healthy Nuclei (%),[5],86%
same,Population Hoechst High Intensity Objects (%),[5],5%
same,Population Membrane Permeable-Phenotype (%),[5],2%
same,Population Mitochondria Different-Phenotype (%),[5],8%
same,Population Mitotic Cells (%),[5],54%
same,Population Normal (%),[5],94%
same,Population Pyknosed Nuclei (%),[5],6%
same,Population Tubulin-Different-Phenotype (%),[5],2%
same,Total Cell Count,[5],176
same,Population Apoptotic (%),[6],80%
same,Population Fragmented Nuclei (%),[6],18%
same,Population Healthy Nuclei (%),[6],73%
same,Population Hoechst High Intensity Objects (%),[6],10%
same,Population Membrane Permeable-Phenotype (%),[6],11%
same,Population Mitochondria Different-Phenotype (%),[6],13%
same,Population Mitotic Cells (%),[6],20%
same,Population Normal (%),[6],89%
same,Population Pyknosed Nuclei (%),[6],8%
same,Population Tubulin-Different-Phenotype (%),[6],22%
same,Total Cell Count,[6],47
same,Population Apoptotic (%),[7],42%
same,Population Fragmented Nuclei (%),[7],6%
same,Population Healthy Nuclei (%),[7],74%
same,Population Hoechst High Intensity Objects (%),[7],7%
same,Population Membrane Permeable-Phenotype (%),[7],2%
same,Population Mitochondria Different-Phenotype (%),[7],65%
same,Population Mitotic Cells (%),[7],57%
same,Population Normal (%),[7],92%
same,Population Pyknosed Nuclei (%),[7],19%
same,Population Tubulin-Different-Phenotype (%),[7],61%
same,Total Cell Count,[7],181
same,Population Apoptotic (%),[8],11%
same,Population Fragmented Nuclei (%),[8],10%
same,Population Healthy Nuclei (%),[8],77%
same,Population Hoechst High Intensity Objects (%),[8],5%
same,Population Membrane Permeable-Phenotype (%),[8],5%
same,Population Mitochondria Different-Phenotype (%),[8],63%
same,Population Mitotic Cells (%),[8],88%
same,Population Normal (%),[8],94%
same,Population Pyknosed Nuclei (%),[8],12%
same,Population Tubulin-Different-Phenotype (%),[8],45%
same,Total Cell Count,[8],67
same,Population Apoptotic (%),[9],30%
same,Population Fragmented Nuclei (%),[9],5%
same,Population Healthy Nuclei (%),[9],85%
same,Population Hoechst High Intensity Objects (%),[9],3%
same,Population Membrane Permeable-Phenotype (%),[9],1%
same,Population Mitochondria Different-Phenotype (%),[9],11%
same,Population Mitotic Cells (%),[9],69%
same,Population Normal (%),[9],96%
same,Population Pyknosed Nuclei (%),[9],8%
same,Population Tubulin-Different-Phenotype (%),[9],5%
same,Total Cell Count,[9],192
same,Population Apoptotic (%),[10],0%
same,Population Fragmented Nuclei (%),[10],9%
same,Population Healthy Nuclei (%),[10],84%
same,Population Hoechst High Intensity Objects (%),[10],7%
same,Population Membrane Permeable-Phenotype (%),[10],5%
same,Population Mitochondria Different-Phenotype (%),[10],16%
same,Population Mitotic Cells (%),[10],100%
same,Population Normal (%),[10],92%
same,Population Pyknosed Nuclei (%),[10],6%
same,Population Tubulin-Different-Phenotype (%),[10],24%
same,Total Cell Count,[10],45
same,Population Apoptotic (%),[11],54%
same,Population Fragmented Nuclei (%),[11],8%
same,Population Healthy Nuclei (%),[11],72%
same,Population Hoechst High Intensity Objects (%),[11],4%
same,Population Membrane Permeable-Phenotype (%),[11],3%
same,Population Mitochondria Different-Phenotype (%),[11],42%
same,Population Mitotic Cells (%),[11],45%
same,Population Normal (%),[11],95%
same,Population Pyknosed Nuclei (%),[11],18%
same,Population Tubulin-Different-Phenotype (%),[11],44%
same,Total Cell Count,[11],299
same,Population Apoptotic (%),[12],25%
same,Population Fragmented Nuclei (%),[12],12%
same,Population Healthy Nuclei (%),[12],71%
same,Population Hoechst High Intensity Objects (%),[12],5%
same,Population Membrane Permeable-Phenotype (%),[12],7%
same,Population Mitochondria Different-Phenotype (%),[12],30%
same,Population Mitotic Cells (%),[12],75%
same,Population Normal (%),[12],94%
same,Population Pyknosed Nuclei (%),[12],16%
same,Population Tubulin-Different-Phenotype (%),[12],18%
same,Total Cell Count,[12],95
CCc1ccc(OCc2ccccc2C(=O)Nc2ccc3nc(C)cc(N)c3c2)cc1.Cl,Population Apoptotic (%),[1],80%
same,Population Fragmented Nuclei (%),[1],25%
same,Population Healthy Nuclei (%),[1],34%
same,Population Hoechst High Intensity Objects (%),[1],10%
same,Population Membrane Permeable-Phenotype (%),[1],27%
same,Population Mitochondria Different-Phenotype (%),[1],95%
same,Population Mitotic Cells (%),[1],19%
same,Population Normal (%),[1],89%
same,Population Pyknosed Nuclei (%),[1],40%
same,Population Tubulin-Different-Phenotype (%),[1],87%
same,Total Cell Count,[1],191
same,Population Apoptotic (%),[2],71%
same,Population Fragmented Nuclei (%),[2],33%
same,Population Healthy Nuclei (%),[2],33%
same,Population Hoechst High Intensity Objects (%),[2],16%
same,Population Membrane Permeable-Phenotype (%),[2],28%
same,Population Mitochondria Different-Phenotype (%),[2],92%
same,Population Mitotic Cells (%),[2],28%
same,Population Normal (%),[2],84%
same,Population Pyknosed Nuclei (%),[2],33%
same,Population Tubulin-Different-Phenotype (%),[2],85%
same,Total Cell Count,[2],68
same,Population Apoptotic (%),[3],78%
same,Population Fragmented Nuclei (%),[3],9%
same,Population Healthy Nuclei (%),[3],22%
same,Population Hoechst High Intensity Objects (%),[3],7%
same,Population Membrane Permeable-Phenotype (%),[3],75%
same,Population Mitotic Cells (%),[3],21%
same,Population Normal (%),[3],92%
same,Population Pyknosed Nuclei (%),[3],68%
same,Population Tubulin-Different-Phenotype (%),[3],97%
same,Total Cell Count,[3],129
same,Population Apoptotic (%),[4],76%
same,Population Fragmented Nuclei (%),[4],8%
same,Population Healthy Nuclei (%),[4],14%
same,Population Hoechst High Intensity Objects (%),[4],12%
same,Population Membrane Permeable-Phenotype (%),[4],100%
same,Population Mitochondria Different-Phenotype (%),[4],100%
same,Population Mitotic Cells (%),[4],23%
same,Population Normal (%),[4],87%
same,Population Pyknosed Nuclei (%),[4],77%
same,Population Tubulin-Different-Phenotype (%),[4],100%
same,Total Cell Count,[4],50
same,Population Apoptotic (%),[5],90%
same,Population Fragmented Nuclei (%),[5],44%
same,Population Healthy Nuclei (%),[5],16%
same,Population Hoechst High Intensity Objects (%),[5],11%
same,Population Membrane Permeable-Phenotype (%),[5],57%
same,Population Mitochondria Different-Phenotype (%),[5],94%
same,Population Mitotic Cells (%),[5],9%
same,Population Normal (%),[5],88%
same,Population Pyknosed Nuclei (%),[5],38%
same,Population Tubulin-Different-Phenotype (%),[5],73%
same,Total Cell Count,[5],234
same,Population Apoptotic (%),[6],83%
same,Population Fragmented Nuclei (%),[6],25%
same,Population Healthy Nuclei (%),[6],28%
same,Population Hoechst High Intensity Objects (%),[6],17%
same,Population Membrane Permeable-Phenotype (%),[6],27%
same,Population Mitochondria Different-Phenotype (%),[6],90%
same,Population Mitotic Cells (%),[6],16%
same,Population Normal (%),[6],82%
same,Population Pyknosed Nuclei (%),[6],46%
same,Population Tubulin-Different-Phenotype (%),[6],63%
same,Total Cell Count,[6],92
same,Population Apoptotic (%),[7],79%
same,Population Fragmented Nuclei (%),[7],7%
same,Population Healthy Nuclei (%),[7],13%
same,Population Hoechst High Intensity Objects (%),[7],12%
same,Population Membrane Permeable-Phenotype (%),[7],54%
same,Population Mitochondria Different-Phenotype (%),[7],100%
same,Population Mitotic Cells (%),[7],20%
same,Population Normal (%),[7],87%
same,Population Pyknosed Nuclei (%),[7],78%
same,Population Tubulin-Different-Phenotype (%),[7],95%
same,Total Cell Count,[7],127
same,Population Apoptotic (%),[8],70%
same,Population Fragmented Nuclei (%),[8],15%
same,Population Healthy Nuclei (%),[8],38%
same,Population Hoechst High Intensity Objects (%),[8],31%
same,Population Membrane Permeable-Phenotype (%),[8],47%
same,Population Mitochondria Different-Phenotype (%),[8],94%
same,Population Mitotic Cells (%),[8],30%
same,Population Normal (%),[8],68%
same,Population Pyknosed Nuclei (%),[8],45%
same,Population Tubulin-Different-Phenotype (%),[8],94%
same,Total Cell Count,[8],47
same,Population Apoptotic (%),[9],96%
same,Population Fragmented Nuclei (%),[9],46%
same,Population Healthy Nuclei (%),[9],3%
same,Population Hoechst High Intensity Objects (%),[9],15%
same,Population Membrane Permeable-Phenotype (%),[9],75%
same,Population Mitochondria Different-Phenotype (%),[9],100%
same,Population Mitotic Cells (%),[9],3%
same,Population Normal (%),[9],84%
same,Population Pyknosed Nuclei (%),[9],50%
same,Population Tubulin-Different-Phenotype (%),[9],75%
same,Total Cell Count,[9],377
same,Population Apoptotic (%),[10],100%
same,Population Fragmented Nuclei (%),[10],29%
same,Population Healthy Nuclei (%),[10],37%
same,Population Hoechst High Intensity Objects (%),[10],28%
same,Population Membrane Permeable-Phenotype (%),[10],71%
same,Population Mitochondria Different-Phenotype (%),[10],92%
same,Population Mitotic Cells (%),[10],0%
same,Population Normal (%),[10],71%
same,Population Pyknosed Nuclei (%),[10],32%
same,Population Tubulin-Different-Phenotype (%),[10],78%
same,Total Cell Count,[10],140
same,Population Apoptotic (%),[11],84%
same,Population Fragmented Nuclei (%),[11],9%
same,Population Healthy Nuclei (%),[11],12%
same,Population Hoechst High Intensity Objects (%),[11],11%
same,Population Membrane Permeable-Phenotype (%),[11],40%
same,Population Mitochondria Different-Phenotype (%),[11],95%
same,Population Mitotic Cells (%),[11],16%
same,Population Normal (%),[11],88%
same,Population Pyknosed Nuclei (%),[11],77%
same,Population Tubulin-Different-Phenotype (%),[11],90%
same,Total Cell Count,[11],130
same,Population Apoptotic (%),[12],100%
same,Population Fragmented Nuclei (%),[12],47%
same,Population Healthy Nuclei (%),[12],43%
same,Population Hoechst High Intensity Objects (%),[12],63%
same,Population Membrane Permeable-Phenotype (%),[12],60%
same,Population Mitochondria Different-Phenotype (%),[12],90%
same,Population Mitotic Cells (%),[12],0%
same,Population Normal (%),[12],36%
same,Population Pyknosed Nuclei (%),[12],8%
same,Total Cell Count,[12],52
